Compound activity as filed in PubChem.
MrgX1 agonist = agonists of human MrgX1 receptor; Q96LB2; MrgX1-HEK293 cells, Fluo-4 calcium fluorescence, agonist mode; hits give high values; B-score at 10 µM; actives 0.44% (n = 310,000);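 active means calcium response B-score plate-corrected fluorescence ratio at least 3 library SD, with starting fluorescence B-score inside 5 SD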
Target sequence (Q96LB2 whole entry, looked up): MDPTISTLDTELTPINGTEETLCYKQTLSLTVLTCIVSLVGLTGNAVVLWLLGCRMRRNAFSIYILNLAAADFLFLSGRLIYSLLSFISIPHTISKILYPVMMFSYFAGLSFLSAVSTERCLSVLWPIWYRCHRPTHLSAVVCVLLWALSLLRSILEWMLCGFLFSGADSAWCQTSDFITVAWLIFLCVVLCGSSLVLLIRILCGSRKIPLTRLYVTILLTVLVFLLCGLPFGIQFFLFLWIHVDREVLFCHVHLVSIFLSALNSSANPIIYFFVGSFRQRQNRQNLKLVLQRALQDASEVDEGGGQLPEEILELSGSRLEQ
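Material – MrgX1-expressing HEK293 cells · Input – 15,000 cells seeded per well · Dosing – compound as first of three additions · Times – overnight seeding, then 1 h dark dye loading · Measured by – kinetic Fluo-4 NW fluorescence of intracellular calcium · Read-out – B-scored fluorescence response ratio · Benchmarks – positive and negative control wells on each plate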
RGS4 pot = potentiators or activators of RGS4. HEK293 M3R/inducible RGS4, carbachol calcium flux Fluo4; hits give low values. B-score at 10 µM. actives 0.92% (n = 310,000);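 active means B-score of the integrated calcium signal more than 4 SD below the library mean, with starting fluorescence not abnormally high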;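 further: negative B-score means reduced calcium response which marks RGS4 activation or potentiation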
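Detection: kinetic calcium fluorescence imaging with Fluo4-AM dye, 2 µM / Material: HEK293 cells with stable M3R and inducible RGS4 / Schedule: recording 10 s baseline at 1 Hz, 100 s post-agonist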
RGS4 inh = inhibitors of human RGS4; actives 0.45% (n = 310,000); HEK293 M3R/RGS4 inducible, Fluo-4 calcium flux; hits give high values; triggered by carbachol at its EC20; P49798; AID 463165; B-score at 10 µM;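 active means B-score, a plate-corrected calcium signal, over three deviations above library mean, with baseline fluorescence within five deviations of library mean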;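 further: RGS4 expression induced by doxycycline in cells with stable M3 receptor; B-score is computed from the integrated fluorescence ratio over baseline after carbachol; higher B-score means a larger calcium signal and so more RGS4 inhibition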
Target sequence (P49798 whole entry, looked up): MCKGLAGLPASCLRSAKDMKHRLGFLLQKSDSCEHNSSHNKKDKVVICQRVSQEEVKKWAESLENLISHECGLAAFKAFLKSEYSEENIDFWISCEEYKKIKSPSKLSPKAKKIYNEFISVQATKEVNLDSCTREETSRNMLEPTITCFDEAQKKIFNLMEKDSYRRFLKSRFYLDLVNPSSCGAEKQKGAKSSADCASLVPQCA
MrgX1 PAM = human MrgX1 positive allosteric modulation, primary screen. actives 0.63% (n = 310,000). Q96LB2. B-score at 10 µM. AID 588675. MrgX1-HEK293, Fluo-4 calcium flux, FDSS; hits give high values;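 active means plate-corrected calcium response at least 3 library SD above typical, normal starting fluorescence, not activating the receptor alone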;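 further: compound read alongside a low EC10 to EC30 dose of BAM8-22 agonist; peak minus trough fluorescence over baseline measured at the second addition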
MrgX1 antagonist = blocks BAM8-22 activation of human MrgX1 receptor. Q96LB2. MRGX1-HEK293 calcium flux, Fluo-4, BAM8-22 antagonism; hits give low values. B-score at 10 µM. actives 1.3% (n = 310,000). AID 588676;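 active means calcium-response B-score plate-corrected more than 3 library SD below zero, starting fluorescence within 5 deviations, no agonist response on first addition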;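 further: peak minus trough fluorescence over baseline after final BAM8-22 challenge near maximal dose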
MrgX1 antag conf = confirmation of human MrgX1 receptor antagonists; shares compounds with MrgX1 antagonist; MrgX1-HEK293, BAM8-22 calcium flux, Fluo-4; hits give low values; remaining BAM8-22 calcium response % of control (hits give low values), % at 10 µM; actives 19% (n = 2,300); AID 602420;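 active means remaining agonist calcium response no higher than 100% minus 3 SD of agonist-only control wells, with starting fluorescence near control levels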;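 further: agonist BAM8-22 given at a near maximal EC90 to ECmax level; peak minus minimum fluorescence divided by baseline after agonist addition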
HEK293 Ca flux = activity in parental HEK293 cells lacking MrgX1; shares compounds with MrgX1 antagonist; Fluo-4 calcium fluorescence, FDSS; fluorescence ratio F(max-min)/F0 at 10 µM; actives 2% (n = 4,000); AID 624111;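 active means duplicate-averaged calcium fluorescence ratio at least three times the standard deviation of buffer wells, a nonspecific response in parental cells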
HEK293 Ca counter = MrgX1 allosteric activator counter-screen hit in parental HEK293 cells. shares compounds with MrgX1 antagonist. parental HEK293 calcium flux, Fluo-4 fluorescence ratio; hits give high values. fluorescence ratio F(max-min)/F0 at 10 µM. actives 0.4% (n = 4,000). AID 624114;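 active means calcium fluorescence ratio, averaged over duplicates, at least 3 SD of the buffer-well ratio, meaning a nonspecific response in receptor-free cells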;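 further: untransfected parental HEK293 lacking MrgX1 used as counterscreen for MrgX1 allosteric activators; fluorescence change taken during the second addition on a kinetic imager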
HEK293 Ca cntr2 = MrgX1 activator counter-screen hit in parental HEK293 cells; shares compounds with MrgX1 antagonist; Fluo-4 calcium fluorescence (FDSS); hits give high values; AID 624115; actives 8.7% (n = 4,000); fluorescence ratio F(max-min)/F0 at 10 µM;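 active means calcium fluorescence ratio at least three times the spread of buffer wells, meaning a non-specific response in parental cells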
Starred values were filed as active, the others as inactive; i = inactive; · = no result given. The list is not random: actives were taken first. Their share in the collection is about 3.5%.

SMILES | MrgX1 agonist | RGS4 pot | RGS4 inh | MrgX1 PAM | MrgX1 antagonist | MrgX1 antag conf | HEK293 Ca flux | HEK293 Ca counter | HEK293 Ca cntr2
O=C(CSc1nnc(-c2ccccc2Cl)o1)N1CCCCC1 | i | i | i | i | -4.9* | i | i | i | i
Cc1cccc(NS(=O)(=O)c2cc(C(=O)OCC(=O)Nc3cc(C)on3)ccc2C)c1 | i | i | i | i | -5* | i | i | i | i
COC(=O)c1c[nH]c(=O)c2ccccc12 | i | i | i | i | -5.7* | i | i | i | i
Cc1ccc2nsnc2c1NC(=O)COc1ccccc1F | i | i | i | i | -6.1* | 84%* | i | i | i
O=C(O)C1=C[C@@H](c2ccc(C(F)(F)F)cc2)C[C@@H](OCCCCO)O1 | i | i | i | i | i | · | · | · | ·
COc1ccc(-c2nc(N3CCC(C)CC3)[nH]c(=O)c2C#N)cc1 | i | i | i | i | -5.6* | i | i | i | i
COc1ccc(-c2nnn(CC(=O)c3ccccc3)n2)cc1OC | i | i | i | i | -4.7* | i | i | i | i
CC(C)(C)n1cnc2cc(NC(=O)c3ccccc3)ccc21 | i | i | i | i | i | · | · | · | ·
O=C(NCc1ccco1)C1CCCN1C(=O)Nc1ccc(Cl)cc1 (centres undefined) | i | i | i | i | i | · | · | · | ·
CCOC(=O)Cc1csc(NC(=O)c2sc3nc4cc(C)ccc4cc3c2N)n1 | i | i | i | i | -6.4* | i | i | i | i
CCOC(=O)c1cnc(SC)nc1Oc1cccc(NS(=O)(=O)c2ccc(Cl)cc2)c1 | i | i | i | i | -8.7* | 73%* | i | i | i
CCOC(=O)c1ccc(-n2ncc(C(=O)OCC)c2N)cc1 | i | i | i | i | i | · | · | · | ·
Cc1ccc(S(=O)(=O)c2cc3c(=O)n4ccccc4nc3n(Cc3ccco3)c2=N)cc1 | i | i | i | i | -4.6* | 76%* | i | i | i
COc1ccc(OC)c(CNS(=O)(=O)c2cn(C)cn2)c1 | i | i | i | i | -4.5* | i | i | i | i
CC(=O)Nc1ccc(S(=O)(=O)Nc2cc(-c3ccccc3)nn2C)cc1 | i | i | i | i | i | · | · | · | ·
CC(c1ccccc1)n1c(CCCO)nc2ccccc21 (centres undefined) | i | i | i | i | i | · | · | · | ·
COCC(=O)n1nc(-c2ccc(Cl)cc2)nc1NCc1ccc(F)cc1 | i | i | i | i | -4.9* | 81%* | i | i | i
Cc1ccc(S(=O)(=O)N(CC(=O)NC2CC2)c2ccc(C)c(Cl)c2)cc1 | i | i | i | i | -5* | i | i | i | i
COc1ccc(N=Cc2ccc(-c3ccccc3)o2)cc1 | i | i | i | i | -6* | i | i | i | i
CCOc1ccc(NC(=O)CN2C(=O)NC(C)(c3ccc(OC(F)F)cc3)C2=O)cc1 (centres undefined) | i | i | i | i | i | · | · | · | ·
O=C(COC(=O)c1cccs1)c1ccc2ccccc2c1 | i | i | i | i | -5.6* | i | i | i | i
CCOC(=O)c1sc(NC(=O)c2ccc(C)o2)nc1C | i | i | i | i | -8* | i | i | i | i
COc1ccc(N2C(=S)NC(C)(C)CC2(C)c2ccc(OC(C)=O)cc2OC(C)=O)cc1 (centres undefined) | i | i | i | i | -4.6* | i | i | i | i
O=C(NCc1cn2ccsc2n1)c1cccc(C(F)(F)F)c1 | i | i | i | i | i | · | · | · | ·
COc1ccc(C=O)cc1Oc1nc(Cl)ncc1F | i | i | i | i | i | · | · | · | ·
SMILES | MrgX1 agonist | RGS4 pot | RGS4 inh | MrgX1 PAM | MrgX1 antagonist | MrgX1 antag conf | HEK293 Ca flux | HEK293 Ca counter | HEK293 Ca cntr2
CSc1ccc(CN(C)CC(=O)NCCc2ccccc2)cc1 | i | i | i | i | i | · | · | · | ·
CCc1ccc2c(c1)C(=O)C[C@]1(CCC[C@H](C)C1)O2 | i | i | i | i | i | · | · | · | ·
CC1CCN(C(=O)C2CCC(CNS(=O)(=O)c3cccc4cccnc34)CC2)CC1 (centres undefined) | i | i | i | i | -5.3* | i | i | i | i
O=C(c1ccc(N2CCCCS2(=O)=O)cc1)N1CCN(c2ccccc2F)CC1 | i | i | i | i | i | · | · | · | ·
COc1ccc2nc(NC(=O)C3CCCO3)sc2c1 (centres undefined) | i | i | i | i | i | · | · | · | ·
CCCCN1CC[C@H]2C=CC[C@@H](C(=O)NCCc3ccccc3)[C@H]2C1=O | i | i | i | i | -6.1* | i | i | i | i
O=C(c1cc(-c2ccc(Cl)cc2Cl)on1)N1CCCCCC1 | i | i | i | i | -5.3* | i | i | i | i
CCc1nnc(NC(=O)CSc2nc3cccnc3n2Cc2ccccc2)s1 | i | i | i | i | -5.9* | i | i | i | i
CCCOC(=O)c1cc(NC(=O)/C=C/c2ccccc2)ccc1O | i | i | i | i | i | · | · | · | ·
CCOC(=O)[C@@H]1[C@H]2COc3cc(OC)ccc3[C@@H]2N2C(=O)N(c3ccc(C)cc3)C(=O)[C@]12C | i | i | i | i | i | · | · | · | ·
COc1ccccc1OCC(=O)NCCS(=O)(=O)N1CCN(c2ccccc2)CC1 | i | i | i | i | i | · | · | · | ·
CCn1c(C)c(C(C)=O)c(N2CCN(c3ccccn3)CC2)nc1=S | i | i | i | i | i | · | · | · | ·
O=C(COc1ccccc1)N1CCc2ccccc21 | i | i | i | i | i | · | · | · | ·
O=C(NNC(=S)NC(=O)c1ccc(Br)cc1)c1ccc([N+](=O)[O-])cc1 | i | i | i | i | i | · | · | · | ·
COc1ccc(S(=O)(=O)N2CCCCCC2)cc1C(=O)N(C)Cc1ccco1 | i | i | i | i | i | · | · | · | ·
